pIC50: −log10 of the molar value. Values after ≈ are worked out from the molar mass of the structure shown. Active and inactive are the calls of the source. No cut-off for these calls is given here.

The subject of one assay is Mucor hiemalis. Put plainly: Antimicrobial activity against Mucor hiemalis DSM 2656 by serial dilution assay. It counts as functional. An outline of the steps: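 Serial dilution MIC assay in 96-well plates using YM medium for the filamentous fungus; starting concentration 300 μg/mL.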
For assay [1], the system named is Mycolicibacterium smegmatis. The assay is described as follows: Antimicrobial activity against Mycobacterium smegmatis DSM 43524 by serial dilution assay. It counts as functional.
Another assay concerns Micrococcus luteus. The assay is described as follows: Antimicrobial activity against Micrococcus luteus DSM 1790 by serial dilution assay. The class given is functional.
A further assay deals with Bacillus subtilis. Put plainly: Antimicrobial activity against Bacillus subtilis DSM 10 by serial dilution assay. The class given is functional.
Another assay relates to Staphylococcus aureus. Put plainly: Antimicrobial activity against Staphylococcus aureus DSM 346 by serial dilution assay. The class given is functional.
The subject of the next assay is KB 3-1. The assay is described as follows: Cytotoxicity in human KB 3.1 cells. It counts as functional, cell-based. Conditions: for pIC50: Homo sapiens, KB 3-1, read-out: IC50; for IC50: kb 3-1. Put shortly:
(§1)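 In vitro cytotoxicity against mouse fibroblast L929 and HeLa-derived KB-3.1 cells; serial dilutions from a starting concentration of 37 μg/mL; IC50 determined.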

The subject of the next assay is L929. Put plainly: Cytotoxicity in mouse L929 cells. As to conditions: for pIC50: Mus musculus, L929, read-out: IC50; for IC50: l929. It counts as functional, cell-based. Put shortly:
as §1

In the case of `CC1=CC[C@H]([C@@](C)(O)[C@@H](O)C/C=C(\C)C(=O)O)CC1`, 50 µg/mL (≈ 186 µM) was the least that counted as inhibitory with Mucor hiemalis (MIC). Moreover, the MIC result (in assay [1]; in the assay with Micrococcus luteus; in the assay with Bacillus subtilis; with Staphylococcus aureus) was “inactive” throughout.

With `C/C(=C\c1csc(C)n1)[C@@H]1C[C@@H]2O[C@]2(C)CCC[C@H](C)[C@H](O)[C@@H](C)C(=O)C(C)(C)[C@@H](O)CC(=O)O1` [PATUPILONE], the pIC50 (usually the IC50 on a negative log10 scale, so that one unit is a factor of ten) is 10.19 with KB 3-1 and 8.56 in the assay with L929.

Consider `O=C(O)c1cn(C2CC2)c2cc(N3CCNCC3)c(F)cc2c1=O` [CIPROFLOXACIN], for which the MIC (in general, the lowest concentration that inhibits growth of the organism) against Bacillus subtilis was 3.1 µg/mL (≈ 9.36 µM).

Regarding `C=C([C@H]1CC=C(C)CC1)[C@H](O)[C@@H](O)/C=C(\C)C(=O)O`, the pIC50 in the assay on KB 3-1 is 3.76. The MIC against Mucor hiemalis and against Staphylococcus aureus was 100 µg/mL (≈ 375 µM) throughout. The MIC result (in assay [1]; in the assay with Micrococcus luteus; with Bacillus subtilis) was “inactive” throughout.

In the case of `C=C1CCCC(C)(C)[C@@H]1CC/C(=C/CO)CO`, the pIC50 in the assay with KB 3-1 was 4.10; with L929 it was 3.93. Moreover, the MIC was determined as 25 µg/mL (≈ 105 µM) against Mucor hiemalis, 100 µg/mL (≈ 420 µM) against Micrococcus luteus, 100 µg/mL (≈ 420 µM) with Bacillus subtilis and 100 µg/mL (≈ 420 µM) with Staphylococcus aureus. For the same molecule, the MIC entry in assay [1] was “inactive”.

For `O=C(O)/C=C/c1ccc(O)cc1` [COUMARIC ACID], the IC50 entry in the assay on KB 3-1 and in the assay with L929 was “Not Active” each time. Further, in the assay with Mucor hiemalis, the MIC is 50 µg/mL (≈ 305 µM). In addition, the MIC result (in assay [1]; with Micrococcus luteus; in the assay with Bacillus subtilis; in the assay on Staphylococcus aureus) was “inactive” throughout.

In assay [1], `NC[C@H]1O[C@H](O[C@H]2[C@H](O)[C@@H](O[C@H]3O[C@H](CO)[C@@H](O)[C@H](N)[C@H]3O)[C@H](N)C[C@@H]2N)[C@H](O)[C@@H](O)[C@@H]1O` [KANAMYCIN] registered an MIC of 0.4 µg/mL (≈ 0.826 µM).

For the molecule `CC1=CC[C@H]([C@@](C)(O)[C@@H](O)[C@@H](O)/C=C(\C)C(=O)O)CC1`, the MIC result (in the assay with Mucor hiemalis; in assay [1]; in the assay with Micrococcus luteus; with Bacillus subtilis; in the assay on Staphylococcus aureus) was “inactive” throughout.

Take NYSTATIN: in the assay on Mucor hiemalis, inhibition of growth (MIC) required 16.7 µg/mL.

Turning to `CN(C)[C@@H]1C(O)=C(C(N)=O)C(=O)[C@@]2(O)C(O)=C3C(=O)c4c(O)cccc4[C@@](C)(O)[C@H]3[C@H](O)[C@@H]12` [OXYTETRACYCLINE], the minimal inhibitory concentration (MIC) in the assay on Micrococcus luteus and in the assay on Staphylococcus aureus was 0.4 µg/mL (≈ 0.869 µM) in each case.

Take `C=C1CCC[C@@](C)(CO)[C@@H]1CCc1ccoc1`: the pIC50 in the assay on KB 3-1 was 4.56; with L929, 4.22. Also, inhibition of growth in the assay with Bacillus subtilis (MIC) required 75 µg/mL (≈ 320 µM).

On to `C=C1CCC[C@@](C)(CO)[C@@H]1CC/C(=C/CO)CO`, for which the IC50 result in the assay with KB 3-1 and with L929 was “Not Active” throughout. Moreover, the MIC against Mucor hiemalis was determined as 50 µg/mL (≈ 197 µM). Also, the MIC entry (in assay [1]; in the assay with Micrococcus luteus; in the assay on Bacillus subtilis; with Staphylococcus aureus) was “inactive” throughout.

As for `C=C1CCC[C@@](C)(C(=O)O)[C@@H]1CCc1ccoc1`, the pIC50 with KB 3-1 is 3.85. Besides, the MIC in the assay with Mucor hiemalis is 50 µg/mL (≈ 201 µM); with Bacillus subtilis, 75 µg/mL (≈ 302 µM). Also, the MIC result (in assay [1]; in the assay with Micrococcus luteus; in the assay on Staphylococcus aureus) was “inactive” each time. In addition, the IC50 result with L929 is given as “Not Active”.

The record behind these values is ChEMBL document CHEMBL4316643, “Sesquiterpenes from an Eastern African Medicinal Mushroom Belonging to the Genus Sanghuangporus” (J Nat Prod, 2019).
